Assay results collected from several papers.
Each line is one published result; the experiments were not run side by side.
Target: Tyrosine-protein kinase ZAP-70 (ZAP70, Homo sapiens, UniProt P43403)
Sequence (P43403 1-619, as in one of the studies): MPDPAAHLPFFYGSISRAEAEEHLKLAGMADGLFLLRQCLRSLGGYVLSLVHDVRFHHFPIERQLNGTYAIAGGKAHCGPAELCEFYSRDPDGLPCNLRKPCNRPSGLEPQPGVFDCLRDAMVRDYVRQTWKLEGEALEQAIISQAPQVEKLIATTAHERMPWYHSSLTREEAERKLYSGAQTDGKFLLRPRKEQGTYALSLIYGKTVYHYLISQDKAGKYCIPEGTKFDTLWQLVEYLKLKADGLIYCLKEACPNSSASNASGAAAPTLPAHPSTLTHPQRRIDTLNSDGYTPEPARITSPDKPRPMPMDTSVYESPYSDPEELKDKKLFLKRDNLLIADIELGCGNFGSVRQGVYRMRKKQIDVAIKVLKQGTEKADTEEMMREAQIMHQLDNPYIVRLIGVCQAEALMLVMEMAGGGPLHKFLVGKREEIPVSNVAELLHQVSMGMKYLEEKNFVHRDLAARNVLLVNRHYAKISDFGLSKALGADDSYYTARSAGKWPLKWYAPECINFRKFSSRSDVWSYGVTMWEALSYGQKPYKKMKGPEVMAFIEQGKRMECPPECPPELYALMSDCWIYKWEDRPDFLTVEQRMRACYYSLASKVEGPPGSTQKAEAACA

SMILES | read-out | technique | tested at | remaining binding [%]
CN(C)c1nccc(-c2cnc3ncccn23)n1 | binding | – | 1 µM | 90
CSc1cccnc1N1CCN(Cc2nc3ccccc3[nH]2)CC1 | cell-free assay | competition with immobilised ligand | 1 µM | 99
c1cnn2ncc(-c3ccnc(N4CCC45COC5)n3)c2c1 | binding | – | 1 µM | 80
COc1ncc2cc3ccccc3nc2c1C#N | cell-free assay | competition with immobilised ligand | 5 µM | 88
C[C@H]1CCN(c2nccc(-c3cnn4ncccc34)n2)C1 | binding | – | 1 µM | 73
CS(=O)(=O)NCC[C@H](NC(=O)c1cncc2c1cnn2-c1ccc(F)cc1)c1ccnc(S(C)(=O)=O)c1 | cell-free assay | competition with immobilised ligand | 1 µM | 80
C[C@@H]1CN(c2ccc3ncc(-c4ccc5[nH]nc(C6CC6)c5c4)n3n2)C[C@H](C)O1 | binding | competition with immobilised ligand | 50 nM | 100
O=C(N1CCS(=O)(=O)CC1)N1C[C@H](c2ccc(OC(F)(F)F)cc2)C[C@H](c2nc(C3CC3)no2)C1 | cell-free assay | competition with immobilised ligand | 1 µM | 90
CN(c1nccc(-c2cnn3ncccc23)n1)C1CC1 | binding | – | 1 µM | 100
O=C(O)[C@@H]1[C@@H](Cn2nnc3ccccc3c2=O)CC[C@H]1C(=O)c1ccc(OCCC2CCOCC2)cc1 | cell-free assay | competition with immobilised ligand | 1 µM | 99
N[C@@H]1CCN(c2nccc(-c3cnn4ncccc34)n2)C1 | binding | – | 1 µM | 53
COc1cnc(Nc2cccc(S(N)(=O)=O)c2)nc1N1CCN(c2ccccc2)C(=O)C1 | binding | competition with immobilised ligand | 1 µM | 43
O=C(NCCCN1CCOCC1)c1ccc(Nc2nccc(-c3cc4ccccc4s3)n2)cc1 | binding | competition with immobilised ligand | 1 µM | 69
Cc1nc(C2CCN(C(=O)c3ccc(OC(F)(F)F)cc3N)CC2)c2ncc(N3CCN(C)CC3)cc2n1 | cell-free assay | competition with immobilised ligand | 1 µM | 100
O=C(Nc1c[nH]nc1C(=O)NC1CCNCC1)c1cc(F)cc(F)c1 | binding | competition with immobilised ligand | 1 µM | 87
CN(C)c1ncnc(-c2ccc3nc(Nc4cc(CN5CCN(C(=O)CC(F)(F)F)CC5)ccn4)[nH]c3c2)c1Cl | cell-free assay | competition with immobilised ligand | 1 µM | 100
O=C(c1ccc(Nc2ncc(Cl)c(-c3cc4ccccc4s3)n2)cc1)N1CCC(N2CCCC2)CC1 | binding | competition with immobilised ligand | 1 µM | 10
Nc1ncc2c(n1)-c1c([nH]c3ccc(C#CC4CC4)cc13)CCCC2 | binding | competition with immobilised ligand | 1 µM | 92
F[C@@H]1CCN(c2nccc(-c3cnn4ncccc34)n2)C1 | binding | – | 1 µM | 100
O=C(NCCCC1CCCCC1)c1ccc(CNC(=O)c2cnn(-c3ccccc3)c2C(F)(F)F)cc1 | cell-free assay | competition with immobilised ligand | 0.1 µM | 100
Cc1cnn2ncc(-c3ccnc(N(C)C)n3)c2c1 | binding | – | 1 µM | 100
COc1ccc2c(O[C@@H]3C[C@H]4C(=O)N[C@]5(C(=O)O)CC5/C=C\CCCCC[C@H](NC(=O)OC5CCCC5)C(=O)N4C3)cc(-c3csc(NC(=O)C(C)C)n3)nc2c1C (stereo partly shown) | cell-free assay | competition with immobilised ligand | 1 µM | 100
O=C(c1ccc(Nc2nccc(-c3cc4ccccc4s3)n2)cc1)N1CCC(N2CCCC2)CC1 | binding | competition with immobilised ligand | 1 µM | 15
CC(C)(C)c1ccc(-c2nc(CBr)nn2-c2cccc(O)c2)cc1 | cell-free assay | competition with immobilised ligand | 10 µM | 80
COc1cnc(Nc2cccc(S(N)(=O)=O)c2)nc1N1CCN(c2ccccc2)CC1 | binding | competition with immobilised ligand | 1 µM | 84
